Data on 6 compounds can be found in PMC10245299 (Bioorganic & medicinal chemistry letters, 2022).

Where two headings read alike, the source gives them in different places. A value given as a limit tells only on which side of the number the result lay.

The test system of data set [1] is K562 cells. As to conditions: read-out: Toxicity IC50, control compounds; cited from earlier work.
The conditions of data set [2]: by 24 hours in plasma; cited from earlier work.
A short description of data set [3]: Stability in 5 mg/mL K562 extract in lysis buffer. In kind it is in vitro ADME. The following applies: n=2.
The nature of data set [4]: Stability in 50% plasma in phosphate buffered saline. In kind it is in vitro ADME.
Data set [5] concerns K562 cells. The experiment in a line: Direct toxicity against K562 cells. The following applies: Homo sapiens, K562, 72 h, read-out: Toxicity IC50. In kind it is cell-based. The method, boiled down: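 Test compounds were applied directly to K562 cells, without T cells, to measure direct toxicity. n=3.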

For orientation: IC50 means the concentration needed to halve the response being measured. With `C/C(=C\CCP(=O)(OCOC(=O)C(C)(C)C)OCOC(=O)C(C)(C)C)CO` [Compound 5], in the data set on K562 cells [1], the IC50 is over 100 µM. In addition, the “percent metabolized in plasma” value in data set [2] is listed as 95%. In addition, the “K562 extract (4 h, percent remaining)” value in data set [3] was “totally disappeared”.
Consider `CCOC(=O)CNP(=O)(CC/C=C(\C)CO)Oc1ccccc1` (centres unmarked) [Compound 6], for which, in the data set on K562 cells [1], the IC50 is over 100 µM.
In the case of `C/C(=C\CCP(=O)(OCC(=O)OC(C)(C)C)Oc1ccccc1)CO` (centres unmarked) [Compound 7], the IC50 with K562 cells [1] is over 100 µM.
As a reminder, the amount remaining is what is left of the initial amount, in per cent. A low value points to more turnover. In data set [4], `CCOC(=O)[C@H](C)NP(=O)(CCC=C(C)C)N[C@@H](C)C(=O)OCC` [Compound 12] came in with a fraction remaining at 24 h of at least 70%.
For `CCOC(=O)CNP(=O)(CC/C=C(\C)CO)NCC(=O)OCC` [Compound 16], the 50% inhibitory concentration (IC50) with K562 cells [5] was 10 to 100 µM.
Same read-out and setting: to `COC(=O)[C@@H](NP(=O)(CC/C=C(\C)CO)N[C@H](C(=O)OC)C(C)C)C(C)C` [Compound 17] belongs 10 to 100 µM.
